Measured values published in ChEMBL document CHEMBL4316659, “Selective Antiproliferative Withanolides from Species in the Genera Eriolarynx and Deprea” (J Nat Prod, 2019).

Assays:
SW1573 [1] = assay: Antiproliferative activity against human SW1573 cells incubated for 48 hrs by SRB assay; type: functional; conditions: SW1573, 48 h
Procedure, shortened: (§1)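 Cells kept in RPMI 1640 with 5% FBS and 2 mM L-glutamine at 37 °C under 5% CO2. Seeded at 2500 (A549, HBL-100, HeLa, SW1573) or 5000 (T-47D, WiDr, BJ-hTERT) cells/well and left 24 h. Compounds added as serial dilutions (0.01−100 μM) for 48 h. SRB staining read at 530 and 620 nm. GI50 calculated by NCI formulas. Mean of at least two independent experiments ± SD.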

[2] = Ratio of GI50 for antiproliferative activity against human hTERT-BJ cells incubated for 48 hrs by SRB assay to GI50 for antiproliferative activity against human A549 cells incubated for 48 hrs by SRB assay
Procedure, shortened: (§2)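 Selectivity is GI50 in the nontumor BJ-hTERT fibroblasts divided by GI50 in each tumor line. All values come from the same 48 h SRB assay, with 0.01−100 μM serial dilutions.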

SW1573 [3] = assay: (§3) Resistance factor, ratio of GI50 for Antiproliferative activity against human SW1573 cells over-expressing P-gp incubated for 48 hrs in absence of P-gp and CYP3A4/5 inhibitor verapamil by SRB assay to GI50 for antiproliferative activity against human SW1573 cells incubated for 48 hrs in absence of P-gp and CYP3A4/5 inhibitor verapamil by SRB assay; type: functional
Procedure, shortened: (§4)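 Resistance factor is GI50 in SW1573/Pgp divided by GI50 in wild-type SW1573. Both come from 48 h SRB assays, run with 10 μM verapamil (final) or without it.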

SW1573 [4] = assay: as §3, with “presence” for “absence”; type: functional; procedure, shortened: as §4
[5] = Ratio of GI50 for antiproliferative activity against human hTERT-BJ cells incubated for 48 hrs by SRB assay to GI50 for antiproliferative activity against human WiDr cells incubated for 48 hrs by SRB assay; type: toxicity, cell-based; conditions: hTERT-BJ cells versus WiDr cells, read-out: RatioGI50; procedure, shortened: as §2
SW1573 [6] = assay: Antiproliferative activity against human SW1573 cells incubated for 48 hrs in presence of P-gp and CYP3A4/5 inhibitor verapamil by SRB assay; type: functional; conditions: SW1573, 48 h
Procedure, shortened: (§5)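 Wild-type SW1573 (2500 cells/well) and P-gp-overexpressing SW1573/Pgp (5000 cells/well) in RPMI 1640 with 5% FBS. Seeded 24 h, then exposed 48 h to serial dilutions (0.01−100 μM) with or without 10 μM verapamil (final) in the medium. Paclitaxel and vinblastine were reference drugs. SRB read at 530/620 nm. GI50 by NCI formulas, mean of at least two independent experiments ± SD.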

T47D = assay: Antiproliferative activity against human T47D cells incubated for 48 hrs by SRB assay; type: functional; procedure, shortened: as §1
[7] = Ratio of GI50 for antiproliferative activity against human hTERT-BJ cells incubated for 48 hrs by SRB assay to GI50 for antiproliferative activity against human HBL100 cells incubated for 48 hrs by SRB assay; procedure, shortened: as §2
SW1573 [8] = assay: Antiproliferative activity against human SW1573 cells incubated for 48 hrs in absence of P-gp and CYP3A4/5 inhibitor verapamil by SRB assay; type: functional; conditions: SW1573, 48 h; procedure, shortened: as §5
[9] = Antiproliferative activity against human hTERT-BJ cells incubated for 48 hrs by SRB assay; type: cell-based; procedure, shortened: as §1
HeLa = assay: Antiproliferative activity against human HeLa cells incubated for 48 hrs by SRB assay; type: functional; procedure, shortened: as §1
SW1573 [10] = assay: Antiproliferative activity against human SW1573 cells over-expressing P-gp incubated for 48 hrs in presence of P-gp and CYP3A4/5 inhibitor verapamil by SRB assay; type: functional; conditions: SW1573, 48 h; procedure, shortened: as §5
A549 = assay: Antiproliferative activity against human A549 cells incubated for 48 hrs by SRB assay; type: functional; conditions: A549, 48 h; procedure, shortened: as §1
[11] = Ratio of GI50 for antiproliferative activity against human hTERT-BJ cells incubated for 48 hrs by SRB assay to GI50 for antiproliferative activity against human T47D cells incubated for 48 hrs by SRB assay; type: toxicity, cell-based; conditions: hTERT-BJ cells versus T47D cells, read-out: RatioGI50; procedure, shortened: as §2
SW1573 [12] = assay: Antiproliferative activity against human SW1573 cells over-expressing P-gp incubated for 48 hrs in absence of P-gp and CYP3A4/5 inhibitor verapamil by SRB assay; type: functional; conditions: SW1573, 48 h; procedure, shortened: as §5
[13] = Ratio of GI50 for antiproliferative activity against human hTERT-BJ cells incubated for 48 hrs by SRB assay to GI50 for antiproliferative activity against human SW1573 cells incubated for 48 hrs by SRB assay; type: toxicity, cell-based; conditions: hTERT-BJ cells versus SW1573 cells, read-out: RatioGI50; procedure, shortened: as §2
[14] = Ratio of GI50 for antiproliferative activity against human hTERT-BJ cells incubated for 48 hrs by SRB assay to GI50 for antiproliferative activity against human HeLa cells incubated for 48 hrs by SRB assay; type: toxicity, cell-based; conditions: hTERT-BJ cells versus HeLa cells, read-out: RatioGI50; procedure, shortened: as §2
HBL-100 = assay: Antiproliferative activity against human HBL100 cells incubated for 48 hrs by SRB assay; type: functional; conditions: HBL-100, 48 h; procedure, shortened: as §1
WiDr = assay: Antiproliferative activity against human WiDr cells incubated for 48 hrs by SRB assay; type: functional; procedure, shortened: as §1

CCO[C@@H]1O[C@@](C)([C@H]2CC(C)=C(C)C(=O)O2)[C@H]2CC[C@H]3[C@@H]4[C@@H](O)C=C5[C@@H](O)C=CC(=O)[C@]5(C)[C@H]4CC[C@]123
GI50 (SW1573 [1]): 2400 nM | RatioGI50 [2]: 2 - 10 | RatioGI50 (SW1573 [3]): 1.1 | RatioGI50 (SW1573 [4]): 0.4 | selectivity ratio at 48 h [5]: 2 to 10 | GI50 (SW1573 [6]): 3900 nM | GI50 (T47D): 4700 nM | RatioGI50 [7]: 2 - 10 | GI50 (SW1573 [8]): 2100 nM | GI50 at 48 h [9]: > 10000 nM | GI50 (HeLa): 2500 nM | GI50 (SW1573 [10]): 1700 nM | GI50 (A549): 2800 nM | selectivity ratio at 48 h [11]: 2 to 10 | GI50 (SW1573 [12]): 2300 nM | selectivity ratio at 48 h [13]: 2 to 10 | selectivity ratio at 48 h [14]: 2 to 10 | GI50 (HBL-100): 3200 nM | GI50 (WiDr): 6100 nM
